Compound activity from PubChem BioAssay.
PABP FP inh = PABP-poly(A) binding inhibition; calls only at 35 µM; actives 1% (n = 290,000); P11940; PABP-poly(A) RNA binding, fluorescence polarization; AID 2014;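 also: calls also rest on retests at 20 µM and on dose response follow-up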
Target sequence (P11940 whole entry, looked up): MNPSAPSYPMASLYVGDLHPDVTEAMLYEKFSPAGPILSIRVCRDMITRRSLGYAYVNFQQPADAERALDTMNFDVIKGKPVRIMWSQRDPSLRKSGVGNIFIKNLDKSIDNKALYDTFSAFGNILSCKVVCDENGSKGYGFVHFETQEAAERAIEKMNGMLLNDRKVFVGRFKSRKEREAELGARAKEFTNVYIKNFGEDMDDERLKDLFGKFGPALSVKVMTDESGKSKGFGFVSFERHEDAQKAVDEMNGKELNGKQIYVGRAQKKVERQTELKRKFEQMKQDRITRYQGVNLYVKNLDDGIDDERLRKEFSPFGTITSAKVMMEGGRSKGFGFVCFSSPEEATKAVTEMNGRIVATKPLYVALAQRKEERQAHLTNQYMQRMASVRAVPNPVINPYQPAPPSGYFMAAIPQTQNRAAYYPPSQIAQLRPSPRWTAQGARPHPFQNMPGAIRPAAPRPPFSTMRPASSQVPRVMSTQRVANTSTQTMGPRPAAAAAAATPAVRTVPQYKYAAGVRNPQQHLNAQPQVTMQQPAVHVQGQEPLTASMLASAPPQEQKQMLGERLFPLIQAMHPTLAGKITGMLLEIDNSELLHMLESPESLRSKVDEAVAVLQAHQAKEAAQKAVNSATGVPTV
MLLE-PAM2 inh = inhibitors of microRNA-mediated deadenylation, human PABP1 MLLE binding | GST-MLLE / FITC-PAM2 fluorescence polarization | inhibition, % at 20 µM | actives 0.36% (n = 360,000); in the data active = inhibition above about 35%, passing the limit was not always enough
eIF4H inh = inhibitors of RNA binding by human eIF4H; Q15056; eIF4H fluorescence polarization binding assay; inhibition, % at 35 µM; actives 0.94% (n = 290,000); AID 2012;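 also: calls also rest on retests at 20 µM and on dose response follow-up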
IMP-1 inhibitor = inhibitors of Pseudomonas aeruginosa IMP-1 metallo-beta-lactamase. purified IMP-1, nitrocefin hydrolysis, epi-absorbance fluorescence. inhibition, % at 5.6 µM. actives 0.45% (n = 290,000). AID 1556;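 active = inhibition above the mean plus 3 SD of all compounds in the same screening run, cut at about 4.5% in these data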
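system = purified recombinant IMP-1 beta-lactamase | amount = 0.2 nM IMP-1, as dispensed | medium = HEPES buffer pH 7.1 with ZnSO4 and Brij 35 | times = 25 °C, 15 min preincubation, 25 min reaction | detection = plate fluorescence quenching by hydrolysis product, ex 480/em 530 nm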
VIM-2 inh = inhibitors of Pseudomonas aeruginosa VIM-2 metallo-beta-lactamase; purified VIM-2, nitrocefin hydrolysis, epi-absorbance fluorescence; inhibition, % at 5.6 µM; actives 0.89% (n = 290,000); AID 1527;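 active = inhibition above the mean of all tested compounds plus 3 SD, cutoff set per screening run, cut at about 7.5% in these data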;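 also: red hydrolysis product quenches plate fluorescence so inhibitors raise well fluorescence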
Numbers stand for hits; n = inactive; u = inconclusive; x = no result shown; + = active, no number. Hits are enriched below; roughly 2.2% of the tested compounds scored in any of these assays. Unless noted, no rule for the calls is given here.

SMILES | PABP FP inh | MLLE-PAM2 inh | eIF4H inh | IMP-1 inhibitor | VIM-2 inh
CCCc1[nH]nc2c1C(c1ccc(OCCN3CCOCC3)c(OCC)c1)C(C#N)=C(N)O2 (stereo unspecified) | n | n | n | n | 8.7
O=C(NC1CCCCCC1)C(=S)N1CCOCC1 | n | 44 | n | n | n
COc1ccc(S(=O)(=O)N(C)C)cc1NC(=O)COC(=O)c1nn(C)c(=O)c2ccccc12 | n | n | n | n | n
CNC(=O)/C(C#N)=C\c1ccc(CNS(=O)(=O)c2ccc(Cl)cc2)o1 | + | n | n | n | n
CSc1nc(NCCN(C)C)c2sc3nc(-c4ccco4)c4c(c3c2n1)CCC4 | x | n | x | x | x
O=C(N/N=C/C=C/c1ccco1)c1ccccc1Cl | + | n | 78 | n | n
Cc1cc(O)cc2c1C(=O)/C(=C/c1ccco1)O2 | + | n | 61 | n | n
CCn1cnc2c1c(=O)n(CC(=O)NCC(F)(F)F)c(=O)n2Cc1ccccc1 | + | n | 99 | n | n
COc1ccccc1C(N)=S | n | 40 | n | n | n
CC(C)CNc1nnnc2c1sc1nc(N3CCOCC3)c3c(c12)CC(C)(C)SC3 | n | n | n | n | n
C=C(C)C(=O)Nc1cccc(C2=NOC3(C2)C[C@@H](C(N)=O)N(C(=O)[C@H]2CCC(=O)N2)C3)c1 (stereo partly specified) | n | n | 103 | x | x
CC(C)Oc1ccc(C(=O)Nc2ccc(N3CCCCC3)cc2)cc1 | n | n | n | n | n
CC1CCC2(CC1)NC(=O)N(CC(=O)NCc1ccc(Cl)cc1)C2=O (stereo unspecified) | x | n | x | x | x
CCN1C(=O)[C@H]2[C@@H](c3ccc(OC)cc3)N3C(=O)CN(CCOC)C(=O)[C@@]3(C)[C@H]2C1=O | n | n | n | n | n
Cc1ccc(Cl)c(NC(=O)COC(=O)c2cc[n+]([O-])cc2)c1Cl | x | n | x | x | x
N#CC1=C2SCN(c3ccccc3)CN2C(=O)CC1c1c(Cl)cccc1Cl (stereo unspecified) | n | n | n | n | 46
COc1cc2cc(/C=C/C(=O)c3ccco3)c(Cl)nc2cc1OC | + | n | 77 | n | n
CCCc1cc(=O)oc2cc(OC3CCCCC3=O)ccc12 (stereo unspecified) | + | n | 89 | n | n
Cc1ccc(C(=O)N2CCCC(Nc3ccc(C(C)C)cc3)C2)cn1 (stereo unspecified) | n | n | n | n | n
O=C(CSC(=S)N1CCOCC1)c1cc2ccccc2oc1=O | n | n | n | n | n
Fc1cccc(-c2nnn3c2nc(Cl)c2ccccc23)c1 | n | n | n | n | n
O=C1COc2ccc(C(=O)COc3ccc(Cl)cc3Br)cc2N1 | x | n | x | x | x
COc1cccc2c(=O)n(CC(=O)Nc3ccc(F)cc3)ccc12 | n | n | n | n | n
CCOC(=O)c1sc(NC(=O)C2CCCO2)c(C(=O)OC)c1C (stereo unspecified) | x | x | x | n | n
Cc1cccn2c(=O)c3cc(C(N)=S)c(=N)n(CCCN4CCOCC4)c3nc12 | + | n | 75 | n | n
SMILES | PABP FP inh | MLLE-PAM2 inh | eIF4H inh | IMP-1 inhibitor | VIM-2 inh
O=C(OCCN1CCOCC1)c1ccccc1 | n | n | n | n | n
CCOc1ccc(S(=O)(=O)N2CCCC(C(=O)NCc3cccnc3)C2)cc1Cl (stereo unspecified) | n | n | n | n | n
CCCN(CC(=O)Nc1ccccc1OC)CC(=O)c1c(N)n(Cc2ccccc2)c(=O)n(C)c1=O | x | n | x | x | x
O=C(Nc1ccc(Cl)cc1)OCc1cn(-c2ccccc2)nn1 | n | n | n | 7.5 | n
CCN(CC)c1ccc(/C=N/Nc2nn[nH]n2)cc1 | + | n | 51 | n | n
Cc1ccc(C(=O)COC(=O)CCNS(=O)(=O)c2ccccc2F)cc1 | x | n | x | x | x
CCCCc1c(C)nc2ccc(C(=O)OCC)cc2c1Cl | + | n | n | n | n
CCC1(c2ccc(F)cc2)NC(=O)N(CC(=O)Nc2cccc(S(=O)(=O)N3CCOCC3)c2)C1=O (stereo unspecified) | x | n | x | x | x
CCOc1ccc(N/C=C/C(=O)c2ccc(OC)cc2)c([N+](=O)[O-])c1 | n | 49 | n | n | n
COc1ccc(-c2nn(C)c(=O)c3ccccc23)cc1NS(C)(=O)=O | n | n | n | n | n
Cc1ccc(N=C2NC(=O)/C(=C\c3ccco3)S2)cc1 | n | n | n | n | n
COc1ccc(NC(=O)c2ccc(-n3cncn3)c([N+](=O)[O-])c2)cc1 | + | n | n | n | n
O=C(CSc1ncnc2ccccc12)Nc1ccc2c(c1)OCO2 | n | n | n | n | n
